The source made the active and inactive calls. The rule behind the calls is not given here.
Columns and labels:
[1] = Phototoxicity in normal human keratinocytes after 24 hrs of UV irradiation by WST1 assay; type: cell-based; conditions: Keratinocyte, light or radiation study
[2] = tested on: CHO-K1; experiment: Clastogenic activity in CHOK1 cells assessed as lowest drug concentration required to increase number of micronucleated cells after 3 hrs incubation in dark by micronucleus assay; type: functional, Cricetulus griseus
Summary of the method: (§1)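 CHO-K1 cells (50,000, chamber slides) grown 24 h, then dosed with a concentration range in duplicate, either kept dark or irradiated at once (4.5 J/cm², 1 min, 320–800 nm, 750 W m⁻², samples held at 4 °C). Exposure 3 h at 37 °C, then 5 μg/mL cytochalasin B for 24 h. Methanol fixation, Giemsa staining, 2000 binucleated cells per concentration scored at doses giving under 50% toxicity. χ² test against control. MCC is the lowest concentration giving a significant increase.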

[3] = tested on: CHO; experiment: Phototoxicity in transformed CHO cells after 24 hrs of UV irradiation by WST1 assay; type: functional, cell-based; conditions: Cricetulus griseus, light or radiation study
Summary of the method: (§2)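 CHO cells (50,000/well, McCoy's 5A with 10% FCS) grown 24 h, then dosed with a concentration range in duplicate (DMSO under 0.5% final). Either kept dark or irradiated at once (4.5 J/cm²: 0.36 UVA plus 4.14 visible, 750 W m⁻²), then 24 h at 37 °C. After PBS washes, 20 min with WST1 and absorbance read at 450 nm. IC50 is the 50% drop versus control.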

[4] = tested on: CHO-K1; experiment: Clastogenic activity in CHOK1 cells assessed as lowest drug concentration required to increase number of micronucleated cells after 3 hrs of UV irradiation by micronucleus assay; type: functional, Cricetulus griseus; summary of the method: as §1
[5] = tested on: CHO; experiment: Phototoxicity in transformed CHO cells after 24 hrs incubation in dark by WST1 assay; type: functional, cell-based; conditions: Cricetulus griseus, light or radiation study; summary of the method: as §2
[6] = Phototoxicity in normal human keratinocytes after 24 hrs incubation in dark by WST1 assay; type: cell-based; conditions: Keratinocyte, light or radiation study
[7] = tested on: CHO-K1; experiment: Clastogenic activity in CHOK1 cells assessed as induction of chromosomal mutation and misaggregation at 15 uM incubated in dark for 3 hrs by micronucleus assay in presence of protective antioxidant mannitol treated 2 hrs before compound addition; type: functional, cell-based; conditions: Cricetulus griseus
Summary of the method: (§3)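 CHO-K1 cells (50,000, chamber slides, McCoy's 5A with 10% FCS) grown 24 h, then given 2 mM mannitol for 2 h at 37 °C. Then either dark treatment or irradiation at 4.5 J/cm² (UVA-visible 320–800 nm, 750 W m⁻²). Exposure 3 h at 37 °C, then 5 μg/mL cytochalasin B for 24 h. Giemsa staining; binucleated cells scored for micronuclei at 1000×.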

[8] = Ratio of IC50 for normal human keratinocytes incubated in dark to IC50 for normal human keratinocytes incubated under UV irradiation; type: cell-based, Keratinocyte; conditions: read-out: Ratio IC50
[9] = tested on: CHO-K1; experiment: Clastogenic activity in CHOK1 cells assessed as induction of chromosomal mutation and misaggregation at 0.15 uM after 3 hrs of 4.5 J/cm'2 UV irradiation by micronucleus assay in presence of protective antioxidant mannitol treated 2 hrs before compound addition; type: functional, cell-based; conditions: Cricetulus griseus; summary of the method: as §3
[10] = tested on: CHO; experiment: Ratio of IC50 for transformed CHO cells incubated in dark to IC50 for transformed CHO cells incubated under UV irradiation; type: functional, Cricetulus griseus

SMILES	IC50 [1] [µM]	Activity [2] [µM]	IC50 [3] [µM]	Activity [4] [µM]	IC50 [5] [µM]	IC50 [6] [µM]	Activity ([2]; Cricetulus griseus)	Activity ([4]; Cricetulus griseus)	Activity [7]	selectivity ratio [8]	Activity [9]	Ratio IC50 [10]
Nc1ccc2cc3ccc(N)cc3nc2c1 [PROFLAVINE]	> 50	0.005	0.52	0.004	1.1	> 50	–	–	–	–	–	–
O=C(Nc1ccc2cc3ccc(NC(=O)c4ccc(Cl)c(Cl)c4)cc3nc2c1)c1ccc(Cl)c(Cl)c1	> 50	–	> 50	–	> 50	> 50	inactive	inactive	–	–	–	–
CCCC(=O)Nc1ccc2cc3ccc(NC(=O)CCC)cc3nc2c1	0.57	1.01	1.34	0.007	38.9	> 50	–	–	Active	100	Active	–
O=C(Nc1ccc2cc3ccc(NC(=O)c4ccc([N+](=O)[O-])cc4)cc3nc2c1)c1ccc([N+](=O)[O-])cc1	> 50	–	> 50	–	40.2	> 50	inactive	inactive	–	–	–	–
O=C(Nc1ccc2cc3ccc(NC(=O)c4ccccc4)cc3nc2c1)c1ccccc1	0.33	–	0.26	–	23.8	> 50	inactive	inactive	–	100	–	90
CCC(=O)Nc1ccc2cc3ccc(NC(=O)CC)cc3nc2c1	2.4	1.15	2.9	0.03	> 50	> 50	–	–	–	–	–	–
O=C(Nc1ccc2cc3ccc(NC(=O)c4ccc(Cl)cc4)cc3nc2c1)c1ccc(Cl)cc1	5.4	2.38	0.94	0.12	> 50	> 50	–	–	–	–	–	–
CC(=O)Nc1ccc2cc3ccc(NC(C)=O)cc3nc2c1	41.2	11.01	37.2	0.24	> 50	> 50	–	–	–	–	–	–
O=C(Nc1ccc2cc3ccc(NC(=O)c4ccc(F)cc4)cc3nc2c1)c1ccc(F)cc1	> 50	–	> 50	1.81	> 50	> 50	inactive	–	–	–	–	–
COc1ccc(C(=O)Nc2ccc3cc4ccc(NC(=O)c5ccc(OC)cc5)cc4nc3c2)cc1	> 50	–	43.4	–	45.2	> 50	inactive	inactive	–	–	–	–
CC(C)(C)OC(=O)Nc1ccc2cc3ccc(NC(=O)OC(C)(C)C)cc3nc2c1	0.14	–	0.12	–	6.1	> 50	inactive	inactive	–	100	–	–
CC(C)(C)C(=O)Nc1ccc2cc3ccc(NC(=O)C(C)(C)C)cc3nc2c1	4.69	–	0.1	–	0.11	3.28	inactive	inactive	–	–	–	–
O=C(Nc1ccc2cc3ccc(NC(=O)c4ccco4)cc3nc2c1)c1ccco1	19.3	–	16.4	–	2.5	34.1	inactive	inactive	–	–	–	–
O=C(Nc1ccc2cc3ccc(NC(=O)c4cc(C(F)(F)F)cc(C(F)(F)F)c4)cc3nc2c1)c1cc(C(F)(F)F)cc(C(F)(F)F)c1	> 50	–	> 50	–	> 50	> 50	inactive	inactive	–	–	–	–
Nc1ccc(C(=O)Nc2ccc3cc4ccc(NC(=O)c5ccc(N)cc5)cc4nc3c2)cc1	> 50	–	> 50	0.13	> 50	> 50	inactive	–	–	–	–	–
COC(=O)Nc1ccc2cc3ccc(NC(=O)OC)cc3nc2c1	8.1	0.47	3.8	0.21	15.8	> 50	–	–	–	–	–	–
N#Cc1ccc(C(=O)Nc2ccc3cc4ccc(NC(=O)c5ccc(C#N)cc5)cc4nc3c2)cc1	33.5	–	3.46	0.06	> 50	> 50	inactive	–	–	–	–	–
Cc1ccc(C(=O)Nc2ccc3cc4ccc(NC(=O)c5ccc(C)cc5)cc4nc3c2)cc1	4.04	2.11	1.34	0.02	43.1	> 50	–	–	–	–	–	–
O=C(Nc1ccc2cc3ccc(NC(=O)c4cccc5ccccc45)cc3nc2c1)c1cccc2ccccc12	24.1	–	0.32	0.13	42.3	> 50	inactive	–	–	–	–	130

From ChEMBL document CHEMBL1158390, “Photo-inducible cytotoxic and clastogenic activities of 3,6-di-substituted acridines obtained by acylation of proflavine” (Eur J Med Chem, 2009)
